Test [1] relates to Smooth muscle of trachea. Nature of the test: Anti-asthmatic activity in guinea pig tracheal smooth muscle ring assessed as reduction in acetylcholine-induced muscle contractions after 60 mins. In kind it is functional, tissue-based. As to conditions: Cavia porcellus. Summed up:
(§1)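 Guinea pig tracheal rings were held in Krebs-Henseleit at 36.5±0.5°C under 95% O2/5% CO2, at 1.0 g resting tension with 60-min equilibration. Isometric tension was recorded after acetylcholine-induced contraction. The read-out was percentage change in smooth muscle tension with compound, as means±S.D (n=10).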

In test [2] the target is Adrenergic receptor beta (Rattus norvegicus) (UniProt P18090+P10608+P26255). Nature of the test: Agonist activity at beta-adrenergic receptor in rat airway smooth muscle cells assessed as reduction in acetylcholine-induced muscle contractions by measuring cAMP levels after 18 hrs post acetylcholine stimulation by ELISA (reference value: 8.402 +/- 0.041 nmol/l). The class given is functional. Summed up: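 Rat airway smooth muscle cells (passages 4–6) were seeded at 5×10^4/mL and grown for 48 h. They were stimulated with acetylcholine 0.33 mmol/L for 4 h, then exposed to compound for 18 h. Cells were trypsinized (0.25%, 2 min) and sonicated, and cAMP in the supernatant was measured by ELISA.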
In general terms: Cyclic AMP is a second messenger, typically raised through Gs and lowered through Gi signalling.

In test [3] the test system is Rattus norvegicus. Nature of the test: Anti-asthmatic activity in ovalbumin-induced asthmatic Sprague-Dawley rat model assessed as improvement in lung function by measuring dynamic compliance of the airway at 1 g/kg, po co-administered with OVA from day 15 to 21 of experiment period (reference value: 0.46 +/- 0.17). The class given is functional.
Test [4] has as its system Rattus norvegicus. Nature of the test: Anti-asthmatic activity in ovalbumin-induced asthmatic Sprague-Dawley rat model assessed as improvement in lung function by measuring airway resistance at 1 g/kg, po co-administered with OVA from day 15 to 21 of experiment period (reference value: 67.33 +/- 10.54). The class given is functional.
Test [5] relates to Rattus norvegicus. Nature of the test: Anti-asthmatic activity in ovalbumin-induced asthmatic Sprague-Dawley rat model assessed as IL-14 levels in serum at 1 g/kg, po co-administered with OVA from day 15 to 21 of experiment period (reference value: 16.04 +/- 1.41 pg/ml). In kind it is functional.
For test [6], the system named is Rattus norvegicus. Nature of the test: Anti-asthmatic activity in ovalbumin-induced asthmatic Sprague-Dawley rat model assessed as IL-17 levels in serum at 1 g/kg, po co-administered with OVA from day 15 to 21 of experiment period (reference value: 16.85 +/- 1.13 pg/ml). In kind it is functional.
In test [7] the test system is Rattus norvegicus. Nature of the test: Anti-asthmatic activity in ovalbumin-induced asthmatic Sprague-Dawley rat model assessed as improvement in lung function by measuring dynamic compliance of the airway at 1.6 g/kg, po co-administered with OVA from day 15 to 21 of experiment period (reference value: 0.46 +/- 0.17). In kind it is functional.
The test system of test [8] is Rattus norvegicus. Nature of the test: Anti-asthmatic activity in ovalbumin-induced asthmatic Sprague-Dawley rat model assessed as improvement in lung function by measuring airway resistance at 1.6 g/kg, po co-administered with OVA from day 15 to 21 of experiment period (reference value: 67.33 +/- 10.54). In kind it is functional.
Test [9] relates to Rattus norvegicus. Nature of the test: Anti-asthmatic activity in ovalbumin-induced asthmatic Sprague-Dawley rat model assessed as IL-14 levels in serum at 1.6 g/kg, po co-administered with OVA from day 15 to 21 of experiment period (reference value: 16.04 +/- 1.41 pg/ml). In kind it is functional.
Test [10] concerns Rattus norvegicus. Nature of the test: Anti-asthmatic activity in ovalbumin-induced asthmatic Sprague-Dawley rat model assessed as IL-17 levels in serum at 1.6 g/kg, po co-administered with OVA from day 15 to 21 of experiment period (reference value: 16.85 +/- 1.13 pg/ml). The class given is functional.
Test [11] relates to Smooth muscle of trachea. Nature of the test: Anti-asthmatic activity in guinea pig tracheal smooth muscle ring assessed as reduction in acetylcholine-induced muscle contractions by measuring muscle relaxation at 0.75 mmol/l after 60 mins (reference value: 7.73 +/- 4.81%). In kind it is functional, Cavia porcellus. Also noted: scale not given: the % may be the effect or the level left. Summed up: as §1

Test [12] concerns Smooth muscle of trachea. Nature of the test: Anti-asthmatic activity in guinea pig tracheal smooth muscle ring assessed as reduction in acetylcholine-induced muscle contractions by measuring muscle relaxation at 1.25 mmol/l after 60 mins (reference value: 13.59 +/- 9.14%). The class given is functional, Cavia porcellus. On the set-up: scale not given: the % may be the effect or the level left. Summed up: as §1

Test [13] relates to Rattus norvegicus. Nature of the test: Anti-asthmatic activity in ovalbumin-induced asthmatic Sprague-Dawley rat model assessed as IL-14 levels in serum at 0.5 mg/kg, po co-administered with OVA from day 15 to 21 of experiment period (reference value: 16.04 +/- 1.41 pg/ml).
Test [14] relates to Rattus norvegicus. Nature of the test: Anti-asthmatic activity in ovalbumin-induced asthmatic Sprague-Dawley rat model assessed as IL-17 levels in serum at 0.5 mg/kg, po co-administered with OVA from day 15 to 21 of experiment period (reference value: 16.85 +/- 1.13 pg/ml).
The test system of test [15] is Rattus norvegicus. Nature of the test: Anti-asthmatic activity in ovalbumin-induced asthmatic Sprague-Dawley rat model assessed as improvement in lung function by measuring airway resistance at 0.5 mg/kg, po co-administered with OVA from day 15 to 21 of experiment period (reference value: 67.33 +/- 10.54).
The subject of test [16] is Rattus norvegicus. Nature of the test: Anti-asthmatic activity in ovalbumin-induced asthmatic Sprague-Dawley rat model assessed as improvement in lung function by measuring dynamic compliance of the airway at 0.5 mg/kg, po co-administered with OVA from day 15 to 21 of experiment period (reference value: 0.46 +/- 0.17).

For `CC1=CCC(C(C)(C)O)CC1` (stereo not given), the Activity entry in the test on Smooth muscle of trachea [1] is “Dose-dependent effect”; in test [2], 8.51 nmol/L; in the test on Rattus norvegicus [3], 0.53; in the test on Rattus norvegicus [4], 60.57; in the test with Rattus norvegicus [5], 15.5 pg/mL; in the test on Rattus norvegicus [6], 16.19 pg/mL.
Regarding `CC1=CCC(C(C)(C)OC(=O)CSCCO)CC1` (stereo not given), the Activity entry in the test with Smooth muscle of trachea [1] is “Dose-dependent effect”; in test [2], 8.82 nmol/L; with Rattus norvegicus [7] it was 0.88; with Rattus norvegicus [8] it was 41.69; in the test on Rattus norvegicus [9], 14 pg/mL; with Rattus norvegicus [10] it was 15.09 pg/mL.
For `CC1=CCC(C(C)(C)OC(=O)CN(CCO)CCO)CC1` (stereo not given), the Activity result was “Dose-dependent effect” in the test with Smooth muscle of trachea [1] and 8.94 nmol/L in test [2].
As for `CC1=CCC(C(C)(C)OC(=O)C(C)C)CC1` (stereo not given), the Activity was 19.88% in the test with Smooth muscle of trachea [11], 22.79% in the test with Smooth muscle of trachea [12] and “Dose-dependent effect” with Smooth muscle of trachea [1].
Regarding `CC1=CCC(C(C)(C)OC(=O)CSCC(O)CO)CC1` (stereo not given), the Activity with Smooth muscle of trachea [11] is 34.84%; with Smooth muscle of trachea [12], 65.29%; with Smooth muscle of trachea [1], “Dose-dependent effect”; in [2], 8.76 nmol/L.
As for `CC1=CCC(C(C)(C)OC(=O)C(C)(C)C)CC1` (stereo not given), the Activity in the test on Smooth muscle of trachea [11] was 25.49%; in the test with Smooth muscle of trachea [12] it was 28.02%; in the test with Smooth muscle of trachea [1] it was “Dose-dependent effect”.
In the case of `CC(=O)OC(C)(C)C1CC=C(C)CC1` (stereo not given), the Activity in the test with Smooth muscle of trachea [11] was 34.35%; in the test on Smooth muscle of trachea [12], 47.72%; in the test on Smooth muscle of trachea [1], “Dose-dependent effect”.
Regarding `CC1=CCC(C(C)(C)OC(=O)CN2CCC(O)CC2)CC1` (stereo not given), the results for the Activity result (with Smooth muscle of trachea [1]; in test [2]) were “Dose-dependent effect” and 8.98 nmol/L, respectively.
With `CC1=CCC(C(C)(C)OC=O)CC1` (stereo not given), the figures for the Activity in the test with Smooth muscle of trachea [11], in the test with Smooth muscle of trachea [12] and in the test on Smooth muscle of trachea [1] were 14.62%, 21.57% and “Dose-dependent effect”, respectively.
With `CC1=CCC(C(C)(C)OC(=O)CN2CCCCC2)CC1` (stereo not given), the Activity result with Smooth muscle of trachea [1] is “Dose-dependent effect”.
`CCCCCCCCCCCCCC(=O)OC(C)(C)C1CC=C(C)CC1` (stereo not given): the Activity entry with Smooth muscle of trachea [1] was “Dose-dependent effect”.
Consider `CC1=CCC(C(C)(C)OC(=O)CN2CCOCC2)CC1` (stereo not given), for which the Activity entry in the test with Smooth muscle of trachea [1] is “Dose-dependent effect”; in [2], 8.81 nmol/L.
`CC1CCC(C(C)(C)O)CC1` (stereo not given): in the test with Smooth muscle of trachea [1], the Activity result is “Dose-dependent effect”.
For the compound `CCC(=O)OC(C)(C)C1CC=C(C)CC1` (stereo not given), the Activity was 18.18% in the test on Smooth muscle of trachea [11], 23.22% in the test with Smooth muscle of trachea [12] and “Dose-dependent effect” with Smooth muscle of trachea [1].
In the case of `CC1=CCC(C(C)(C)OC(=O)CN(C)CCO)CC1` (stereo not given), the Activity result in the test on Smooth muscle of trachea [1] is “Dose-dependent effect”; in [2] it was 9.01 nmol/L; with Rattus norvegicus [7], 0.84; in the test with Rattus norvegicus [8], 51.69; with Rattus norvegicus [9], 15.66 pg/mL; in the test with Rattus norvegicus [10], 16.35 pg/mL.
On to `CCCCCCCCCCCCCCCCCC(=O)OC(C)(C)C1CC=C(C)CC1` (stereo not given), for which the Activity entry with Smooth muscle of trachea [1] is “Dose-dependent effect”.
The same measure, in the same setting: next, `CC1=CCC(C(C)(C)OC(=O)CN2CCC(=O)CC2)CC1` (stereo not given): “Dose-dependent effect”.
Regarding `CCCC(=O)OC(C)(C)C1CC=C(C)CC1` (stereo not given), the Activity with Smooth muscle of trachea [11] was 21.2%; in the test on Smooth muscle of trachea [12], 25.47%; with Smooth muscle of trachea [1], “Dose-dependent effect”.
As to `Cn1c(=O)c2[nH]cnc2n(C)c1=O`, the Activity result with Smooth muscle of trachea [1] is “Dose-dependent effect”; in test [2] it was 8.6 nmol/L.
For `CC(=O)OCC(=O)[C@@]1(O)[C@H](C)C[C@H]2[C@@H]3CCC4=CC(=O)C=C[C@]4(C)[C@@]3(F)[C@@H](O)C[C@@]21C` [DEXAMETHASONE ACETATE], the Activity came out at 14.31 pg/mL in the test on Rattus norvegicus [13], 16.06 pg/mL in the test on Rattus norvegicus [14], 41.51 with Rattus norvegicus [15] and 0.66 with Rattus norvegicus [16].
On to `CCN(CC)CC(=O)OC(C)(C)C1CC=C(C)CC1` (stereo not given), for which the values for the Activity result (in the test on Smooth muscle of trachea [1]; in test [2]) were “Dose-dependent effect” and 9.53 nmol/L, respectively.
In the case of `CC1=CCC(C(C)(C)OC(=O)CO[N+](=O)[O-])CC1` (stereo not given), in the test on Smooth muscle of trachea [1], the Activity entry was “Dose-dependent effect”.

The record behind these values is ChEMBL document CHEMBL4138217, “Discovery of a novel series of α-terpineol derivatives as promising anti-asthmatic agents: Their design, synthesis, and biological evaluation” (2018).
